Columns and labels:
Assay in all cases: MIC by microbroth dilution
Conditions in all cases: 24 h, 37 °C
[1] = test system: MRSA 33591; type: cell-based, Staphylococcus aureus
In short: (§1)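 CLSI microbroth dilution in Mueller-Hinton broth. Strains were grown at 37 °C with shaking to log phase, pelleted, and resuspended in 0.85% saline to OD625 0.1. Final inoculum 5 × 10^5 CFU/mL in 96-well plates, tested in triplicate, incubated 24 h at 37 °C. Growth was read as OD at 625 nm.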

[2] = test system: MRSA A960649; type: cell-based, Staphylococcus aureus
In short: as §1

[3] = test system: S. aureus 29213; type: cell-based, Staphylococcus aureus
[4] = test system: S. aureus 33591; type: cell-based, Staphylococcus aureus
[5] = test system: S. epidermidis 12384; type: cell-based, Staphylococcus epidermidis
In short: as §1

[6] = test system: E. faecium BM4105RF; type: cell-based, Enterococcus faecium
[7] = test system: E. faecalis 29212; type: cell-based, Enterococcus faecalis
[8] = test system: S. flexneri 2457NR517; type: cell-based, Shigella flexneri
[9] = test system: E. coli 25922; type: cell-based, Escherichia coli
[10] = test system: E. coli K12; type: cell-based, Escherichia coli
[11] = test system: A. baumanni 19606; type: cell-based, Acinetobacter baumanni
In short: as §1

[12] = test system: P. aeruginosa 27853; type: cell-based, Pseudomonas aeruginosa
[13] = test system: K. pneumoniae NR15410; type: cell-based, Klebsiella pneumoniae
In short: as §1

[14] = test system: E. cloacae 13047; type: cell-based, Enterobacter cloacae
In short: as §1

[15] = test system: C. freundii 4747CFAA; type: cell-based, Citrobacter freundii
In short: as §1

6-(4-Methylpiperazin-1-yl)-2-(4-(2-(4-(oct-7-ynyl)-1H-1,2,3-triazol-1-yl)ethoxy)phenyl)-1H-benzo[d]imidazole [Compound 22]
16 to 32 µg/mL: MIC S. aureus 29213 [3] | MIC S. aureus 33591 [4] | MIC E. faecalis 29212 [7]
>32 µg/mL: MIC MRSA 33591 [1] | MIC MRSA A960649 [2] | MIC S. epidermidis 12384 [5] | MIC E. faecium BM4105RF [6] | MIC S. flexneri 2457NR517 [8] | MIC A. baumanni 19606 [11] | MIC K. pneumoniae NR15410 [13] | MIC E. cloacae 13047 [14] | MIC C. freundii 4747CFAA [15]
16 µg/mL: MIC E. coli 25922 [9] | MIC E. coli K12 [10] | MIC P. aeruginosa 27853 [12]
